Tests used:
[1] = Negative inotropic activity in guinea pig left atrium assessed as decrease in developed tension; type: functional, tissue-based; details: Cavia porcellus, Cardiac atrium
How it was run: (§1)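 Isolated guinea pig atria are used, with left atria driven at 1 Hz. Compounds are added cumulatively. EC50 is derived from log concentration−response curves by Litchfield–Wilcoxon probit analysis, n = 6−7. EC50 is not calculated when the maximal effect is below 50%.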

HEK293 = experiment: Displacement of [3H]-PN200-110 from voltage-gated calcium channel subunit alpha Cav1.2a (unknown origin) expressed in HEK293 cells at 100 uM after 90 mins by liquid scintillation counting analysis relative to control; type: cell-based; details: Homo sapiens
[2] = Negative inotropic activity in guinea pig left atrium assessed as decrease in developed tension at 10^-4 M relative to control; type: functional, Cavia porcellus, Cardiac atrium; parameters: scale not given: the % may be the effect or the level left
[3] = Displacement of [3H]-PN200-110 from L-type calcium channel in Hartley guinea pig ventricular membrane […] after 90 mins; parameters: species or system Cavia porcellus
[4] = Negative chronotropic activity in guinea pig right atrium assessed as decrease in atrial rate at 10^-5 M relative to control; type: functional, Cavia porcellus, Cardiac atrium; parameters: scale not given: the % may be the effect or the level left
[5] = Displacement of [3H]-PN200-110 from L-type calcium channel dihydropyridine binding site in Wistar rat cortex homogenate after 60 mins by liquid scintillation spectometric analysis; type: tissue-based
How it was run: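 Competition binding on rat cortex homogenate with (+)-[5-methyl-3H]PN200-110. Compounds are dissolved in DMSO as 10⁻² M stocks and diluted in buffer. Six displacer concentrations are tested, each in triplicate. IC50 is obtained by −log probit analysis and Ki by the Prusoff method. Values are mean ± SEM of 3−5 separate experiments done in triplicate.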

[6] = Displacement of [3H]-PN200-110 from L-type calcium channel in Hartley guinea pig atrial membrane after 90 mins; type: cell membranes, Cavia porcellus, Cardiac atrium
How it was run: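 Guinea pig atrial membranes are labelled at the 1,4-DHP site with (+)-[5-methyl-3H]PN200-110 at 0.5 nM. Competitor is added over 0.001−100 μM from 10⁻² M DMSO stocks diluted in buffer. Results are given as IC50 and Ki, mean ± SEM. Student's t-test is applied with P<0.001.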

Ileum [7] = experiment: Relaxant activity in potassium depolarized guinea pig ileum longitudinal smooth muscle assessed as inhibition of calcium-induced contraction at 5x10'-7 M relative to control; type: functional, Cavia porcellus; parameters: scale not given: the % may be the effect or the level left
Rattus norvegicus = organism: Rattus norvegicus; experiment: Displacement of [3H]-PN200-110 from L-type calcium channel dihydropyridine binding site in Wistar rat cortex homogenate at 100 uM after 60 mins by liquid scintillation spectometric analysis relative to control; type: tissue-based
How it was run: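 Binding on rat cortex homogenate using (+)-[5-methyl-3H]PN200-110. The read-out is percent of maximal radioligand displacement at 100 μM test compound. Compounds are made up as 10⁻² M DMSO stocks and diluted in buffer. Values are from 3−5 separate experiments done in triplicate.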

[8] = Displacement of [3H]-PN200-110 from voltage-gated calcium channel subunit alpha Cav1.2a (unknown origin) expressed in HEK293 cells after 90 mins by liquid scintillation counting analysis; type: cell-based, Homo sapiens
How it was run: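 Intact HEK-293 cells stably transfected with a rabbit Cav1.2a (α1c-a) plasmid are used. They are incubated with 0.5 nM (+)-[5-methyl-3H]PN200-110 plus competitor at 0.001−100 μM, from 10⁻² M DMSO stocks diluted in buffer. IC50 values are given as mean ± SEM.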

Ileum [9] = experiment: Relaxant activity in potassium depolarized guinea pig ileum longitudinal smooth muscle assessed as inhibition of calcium-induced contraction; type: functional, tissue-based; details: Cavia porcellus
How it was run: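 K⁺-depolarized (80 mM) guinea pig ileum longitudinal smooth muscle is used. Calcium-induced contraction is measured with cumulative compound addition.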

Aorta [10] = experiment: Relaxant activity in potassium depolarized guinea pig aortic strips assessed as inhibition of calcium-induced contraction at 10^-4 M relative to control; type: functional, Cavia porcellus; parameters: scale not given: the % may be the effect or the level left
How it was run: (§2)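 Guinea pig aortic strips and ileum longitudinal smooth muscle are depolarized with 80 mM K⁺. The read-out is percent inhibition of calcium-induced contraction. Aorta is tested at 10⁻⁴ M and ileum at 10⁻⁵ M.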

Cavia porcellus [11] = organism: Cavia porcellus; experiment: Displacement of [3H]-PN200-110 from L-type calcium channel in Hartley guinea pig ventricular membrane […] after 90 mins relative to control
Cavia porcellus [12] = organism: Cavia porcellus; experiment: Displacement of [3H]-PN200-110 from L-type calcium channel in Hartley guinea pig atrial membrane at 100 uM after 90 mins relative to control; type: cell membranes; details: Cardiac atrium
[13] = Negative chronotropic activity in guinea pig right atrium assessed as decrease in atrial rate; type: functional, tissue-based; details: Cavia porcellus, Cardiac atrium; how it was run: as §1
Ileum [14] = experiment: Relaxant activity in potassium depolarized guinea pig ileum longitudinal smooth muscle assessed as inhibition of calcium-induced contraction at 5x10'-6 M relative to control; type: functional, Cavia porcellus; parameters: scale not given: the % may be the effect or the level left
[15] = Negative inotropic activity in guinea pig left atrium assessed as decrease in developed tension at 10^-6 M relative to control; type: functional, Cavia porcellus, Cardiac atrium; parameters: scale not given: the % may be the effect or the level left
[16] = Negative chronotropic activity in guinea pig right atrium assessed as decrease in atrial rate at 10^-4 M relative to control; type: functional, Cavia porcellus, Cardiac atrium; parameters: scale not given: the % may be the effect or the level left
How it was run: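 The read-out is decrease in rate of spontaneously beating isolated guinea pig right atrium at 10⁻⁴ M. It is expressed as percent change from control, n = 7−8.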

Ileum [17] = experiment: Relaxant activity in potassium depolarized guinea pig ileum longitudinal smooth muscle assessed as inhibition of calcium-induced contraction at 10^-5 M relative to control; type: functional, Cavia porcellus; parameters: scale not given: the % may be the effect or the level left; how it was run: as §2
[18] = Negative inotropic activity in guinea pig left atrium assessed as decrease in developed tension at 10^-5 M relative to control; type: functional, Cavia porcellus, Cardiac atrium; parameters: scale not given: the % may be the effect or the level left
Aorta [19] = experiment: Relaxant activity in potassium depolarized guinea pig aortic strips assessed as inhibition of calcium-induced contraction at 5x10'-5 M relative to control; type: functional, Cavia porcellus; parameters: scale not given: the % may be the effect or the level left
[20] = Selectivity ratio of EC50 for negative chronotropic activity in guinea pig right atrium to EC50 for negative inotropic activity in guinea pig left atrium; type: functional, Cavia porcellus, Cardiac atrium
[21] = Negative chronotropic activity in guinea pig right atrium assessed as decrease in atrial rate at 5x10'-6 M relative to control; type: functional, Cavia porcellus, Cardiac atrium; parameters: scale not given: the % may be the effect or the level left

CCOC(=O)C1=C(C)NC(C)=C(C(=O)OCC)C1c1c(-c2cc(OC)ccc2OC)nc2sccn12
EC50 [1]: 1.16 µM
%max (HEK293): 94%
Activity [2]: 93%
IC50 [3]: 1.43 µM
Ki [3]: 0.51 µM
Activity [4]: 88%
IC50 [5]: 0.24 µM
Ki [5]: 0.17 µM
IC50 [6]: 0.078 µM
Ki [6]: 0.017 µM
Activity (Ileum [7]): 85%
%max (Rattus norvegicus): 98%
IC50 [8]: 0.86 µM
Ki [8]: 0.3 µM
IC50 (Ileum [9]): 0.046 µM
Activity (Aorta [10]): 29%
%max (Cavia porcellus [11]): 91%
%max (Cavia porcellus [12]): 76%
EC50 [13]: 2.63 µM

COC(=O)C1=C(C)NC(C)=C(C(=O)OC)C1c1c(-c2ccc(OC)c(OC)c2)nc2sccn12
%max (HEK293): 55%
IC50 [3]: 0.046 µM
Ki [3]: 0.016 µM
IC50 [5]: 0.35 µM
Ki [5]: 0.11 µM
IC50 [6]: 0.39 µM
Ki [6]: 0.14 µM
%max (Rattus norvegicus): 77%
IC50 [8]: 0.062 µM
Ki [8]: 0.023 µM
%max (Cavia porcellus [11]): 93%
%max (Cavia porcellus [12]): 50%

COC(=O)C1=C(C)NC(C)=C(C(=O)OC)C1c1c(-c2ccncc2)nc2sccn12
Activity (Ileum [14]): 90%
Activity [4]: 25%
Activity [15]: 46%
IC50 (Ileum [9]): 0.96 µM
Activity (Aorta [10]): 14%

COC(=O)C1=C(C)NC(C)=C(C(=O)OC)C1c1c(-c2cccc(OC)c2)nc2sccn12
%max (HEK293): < 50%
IC50 [3]: 0.45 µM
Ki [3]: 0.16 µM
IC50 [5]: 0.99 µM
Ki [5]: 0.33 µM
IC50 [6]: 0.29 µM
Ki [6]: 0.09 µM
%max (Rattus norvegicus): 90%
%max (Cavia porcellus [11]): 96%
%max (Cavia porcellus [12]): 92%

COC(=O)C1=C(C)NC(C)=C(C(=O)OC)C1c1c(-c2ccsc2)nc2sc(C)cn12
Activity [2]: 12%
Activity [16]: 85%
IC50 (Ileum [9]): 3.52 µM
Activity (Aorta [10]): 6%
Activity (Ileum [17]): 74%
EC50 [13]: 2.3 µM

COC(=O)C1=C(C)NC(C)=C(C(=O)OC)C1c1c(Cl)nc2sc(C)cn12
%max (HEK293): < 50%
IC50 [5]: 1020 µM
Ki [5]: 340 µM
IC50 [6]: 0.12 µM
Ki [6]: 0.042 µM
%max (Rattus norvegicus): 60%
%max (Cavia porcellus [11]): < 50%
%max (Cavia porcellus [12]): 95%

COC(=O)C1=C(C)NC(C)=C(C(=O)OC)C1c1c(-c2ccccn2)nc2sc(C)cn12
Activity [16]: 72%
Activity [15]: 42%
IC50 (Ileum [9]): 2.81 µM
Activity (Aorta [10]): 13%
Activity (Ileum [17]): 78%
EC50 [13]: 39.9 µM

COC(=O)C1=C(C)NC(C)=C(C(=O)OC)C1c1c(C(F)(F)F)nc2sccn12
IC50 [5]: 1.65 µM
Ki [5]: 0.52 µM
%max (Rattus norvegicus): 75%

COC(=O)C1=C(C)NC(C)=C(C(=O)OC)C1c1c(Cl)nc2scc(C)n12
IC50 [5]: 106 µM
Ki [5]: 34.7 µM
%max (Rattus norvegicus): 52%

COC(=O)C1=C(C)NC(C)=C(C(=O)OC)C1c1c(-c2cccnc2)nc2sccn12
Activity [18]: 25%
Activity [16]: 98%
IC50 (Ileum [9]): 3.55 µM
Activity (Aorta [10]): 36%
Activity (Ileum [17]): 91%
EC50 [13]: 28.4 µM

COC(=O)C1=C(C)NC(C)=C(C(=O)OC)C1c1c(-c2c(Cl)csc2Cl)nc2sccn12
Activity (Aorta [19]): 22%
EC50 [1]: 0.046 µM
Activity [2]: 74%
Ratio EC50 [20]: 47
Activity (Ileum [7]): 95%
IC50 (Ileum [9]): 0.18 µM
Activity [21]: 77%
EC50 [13]: 2.16 µM

COC(=O)C1=C(C)NC(C)=C(C(=O)OC)C1c1c(-c2ccccn2)nc2sccn12
Activity (Aorta [19]): 28%
EC50 [1]: 0.54 µM
Activity [18]: 58%
Ratio EC50 [20]: 45
Activity [16]: 71%
IC50 (Ileum [9]): 2.57 µM
Activity (Ileum [17]): 87%
EC50 [13]: 24.4 µM

CCCc1cn2c(C3C(C(=O)OC)=C(C)NC(C)=C3C(=O)OC)c(-c3c(OC)ccc(OC)c3[N+](=O)[O-])nc2s1
%max (HEK293): 55%
IC50 [3]: 3.32 µM
Ki [3]: 1.16 µM
IC50 [6]: 0.065 µM
Ki [6]: 0.023 µM
IC50 [8]: 0.0044 µM
Ki [8]: 0.0016 µM
%max (Cavia porcellus [11]): 50%
%max (Cavia porcellus [12]): 53%

COC(=O)C1=C(C)NC(C)=C(C(=O)OC)C1c1c(-c2ccccc2C(F)(F)F)nc2sccn12
%max (HEK293): < 50%
IC50 [5]: 38.6 µM
Ki [5]: 13.9 µM
IC50 [6]: 0.14 µM
Ki [6]: 0.049 µM
%max (Rattus norvegicus): 52%
%max (Cavia porcellus [11]): < 50%
%max (Cavia porcellus [12]): 91%

COC(=O)C1=C(C)NC(C)=C(C(=O)OC)C1c1c(-c2cccs2)nc2sc(C)cn12
Activity (Ileum [14]): 81%
Activity [16]: 70%
Activity [15]: 40%
IC50 (Ileum [9]): 1.37 µM
Activity (Aorta [10]): 9%
EC50 [13]: 40.5 µM

COC(=O)C1=C(C)NC(C)=C(C(=O)OC)C1c1c(-c2cc(OC)cc(OC)c2)nc2sccn12
%max (HEK293): 50%
IC50 [3]: 0.84 µM
Ki [3]: 0.31 µM
IC50 [5]: 1.21 µM
Ki [5]: 0.41 µM
IC50 [6]: 0.25 µM
Ki [6]: 0.09 µM
%max (Rattus norvegicus): 79%
IC50 [8]: 0.61 µM
Ki [8]: 0.19 µM
%max (Cavia porcellus [11]): 60%
%max (Cavia porcellus [12]): 54%

COC(=O)C1=C(C)NC(C)=C(C(=O)OC)C1c1c(-c2cc(OC)ccc2OC)nc2sccn12
%max (HEK293): < 50%
IC50 [5]: 0.21 µM
Ki [5]: 0.16 µM
IC50 [6]: 0.12 µM
Ki [6]: 0.044 µM
%max (Rattus norvegicus): 56%
%max (Cavia porcellus [11]): < 50%
%max (Cavia porcellus [12]): 65%
